Experiments:
[1] = Inhibition of recombinant full length HIV1 reverse transcriptase RNase H domain using RNA/DNA duplex substrate HTS1 assessed as reduction in internal cleavage of RNA strand by fluoresence assay; design: species or system Human immunodeficiency virus 1
Procedure, shortened: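 Full-length HIV RT incubated with fluorescein/Dabcyl-labelled 18-mer RNA/DNA duplex HTS-1, which reports non-specific internal RNA cleavage, across a compound concentration series. Dose-response data fitted by nonlinear regression to logistic curves. IC50 given as mean ± SD from at least two independent experiments.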

[2] = Inhibition of recombinant full length HIV1 reverse transcriptase polymerase domain assessed as decrease in extension of 18 nucleotide DNA primer annealed to 100 nucleotide DNA template after 30 mins; design: species or system Human immunodeficiency virus 1
Procedure, shortened: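 20 nM RT, 40 nM 18-nt primer annealed to 100-nt DNA template, and 10 μM dNTPs in 50 mM Tris pH 7.8, 50 mM NaCl, 1% DMSO, with increasing compound concentrations. Reactions started with 6 mM MgCl2, run 30 min at 37 °C, and stopped with 100 mM EDTA.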

[3] = Inhibition of HIV integrase strand transfer activity expressed in Escherichia coli BL21 (DE3) using 5' biotin ATGTGGAAAATCTCTAGCA primer annealed with ACTGCTAGAGATTTTCCACAT 3' Cy5 template preincubated for 10 mins followed by primer/template addition measured after 30 mins by fluorescence assay; design: species or system Human immunodeficiency virus
Procedure, shortened: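 Integrase preincubated 10 min at 25 °C with compound (final 0.13–100 μM, duplicate) in 10 mM HEPES pH 7.5, 10% glycerol, 10 mM MnCl2, 1 mM DTT, 1 μM enzyme. Biotin/Cy5 oligo duplex added; 30 min at 37 °C; EDTA quench.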

[4] = test system: Human immunodeficiency virus 1; test: Antiviral activity against HIV1 infected in CD4/CXCR4/CCR5 expressing human P4R5 cells assessed as inhibition of viral replication preincubated with cells for 24 hrs followed by viral infection measured after 48 hrs by beta-galactosidase reporter gene assay; assay type: functional; conditions: Human immunodeficiency virus 1, P4/R5
Procedure, shortened: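 P4R5 indicator cells (CD4, CXCR4, CCR5; HIV LTR-driven β-galactosidase reporter) seeded 4 × 10³/well in DMEM/10% FBS with puromycin (1 μg/mL). Cells lysed, MUG substrate added, fluorescence β-galactosidase readout.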

[5] = Cytotoxicity against human P4R5 cells by MTS assay; assay type: cell-based

With `O=C(Nc1ccc(C(F)(F)F)cc1)c1c(NCc2ccccc2)[nH]c(=O)n(O)c1=O` the IC50 [1] was 0.041 µM, the IC50 [2] was over 10 µM and the IC50 [3] was over 100 µM. The EC50 [4] was over 20 µM and the CC50 [5] was over 100 µM.
`O=C(Nc1ccc(F)cc1)c1c(Nc2ccccc2)[nH]c(=O)n(O)c1=O` showed an IC50 [1] of 0.004 µM, an IC50 [2] of over 10 µM and an IC50 [3] of 3.1 µM. It also gave an EC50 [4] of 6.1 µM and a CC50 [5] of 58.4 µM.
`O=C(Nc1ccccc1)c1c(NCc2ccc(-c3ccccc3)cc2)[nH]c(=O)n(O)c1=O` showed an IC50 [1] of 0.047 µM, an IC50 [2] of over 10 µM and an IC50 [3] of over 100 µM. For the same compound, the EC50 [4] was over 20 µM.
Work on `COc1ccc(-c2ccc(NC(=O)c3c(Nc4ccc(-c5ccccc5)cc4)[nH]c(=O)n(O)c3=O)cc2)cc1` yielded an IC50 [1] of 1.2 µM, an IC50 [2] of 1.4 µM and an IC50 [3] of over 100 µM.
Work on `Cc1ccc(NC(=O)c2c(Nc3ccccc3)[nH]c(=O)n(O)c2=O)cc1` yielded an IC50 [1] of 0.03 µM, an IC50 [2] of over 10 µM and an IC50 [3] of 2.6 µM. For the same compound, the EC50 [4] was 4.5 µM and the CC50 [5] was over 100 µM.
`O=C(NCc1ccc(F)cc1)c1c(Nc2ccc(-c3ccccc3)cc2)[nH]c(=O)n(O)c1=O` showed an IC50 [1] of 0.047 µM, an IC50 [2] of over 10 µM and an IC50 [3] of over 100 µM.
For `O=C(NCc1ccc(F)cc1F)c1c(Nc2ccc(-c3ccccc3)cc2)[nH]c(=O)n(O)c1=O`, the IC50 [1] was 0.077 µM, the IC50 [2] was 8.6 µM and the IC50 [3] was over 100 µM. It also gave an EC50 [4] of 1.5 µM and a CC50 [5] of over 100 µM.
`O=C(Nc1ccc(-c2ccccc2)cc1)c1c(NCc2ccccc2)[nH]c(=O)n(O)c1=O` gave an IC50 [1] of 0.12 µM, an IC50 [2] of over 10 µM and an IC50 [3] of over 100 µM. The EC50 [4] was 15 µM and the CC50 [5] was 54 µM.
In the case of `CCc1ccc(NC(=O)c2c(NCc3ccccc3)[nH]c(=O)n(O)c2=O)cc1`, the IC50 [1] is reported as 0.054 µM, the IC50 [2] is reported as 10 µM and the IC50 [3] is reported as over 100 µM. It also gave an EC50 [4] of 8.5 µM and a CC50 [5] of over 100 µM.
For `O=C(Nc1ccccc1)c1c(NCc2ccccc2)[nH]c(=O)n(O)c1=O`, the IC50 [1] was 0.027 µM, the IC50 [2] was over 10 µM and the IC50 [3] was over 100 µM. For the same compound, the EC50 [4] was 6.9 µM and the CC50 [5] was 52 µM.
In the case of `O=C(Nc1ccccc1)c1c(Nc2ccccc2)[nH]c(=O)n(O)c1=O`, the IC50 [1] is reported as 0.016 µM, the IC50 [2] is reported as over 10 µM and the IC50 [3] is reported as 1.5 µM. For the same compound, the EC50 [4] was 6.6 µM and the CC50 [5] was over 100 µM.
Compound `O=C(NCc1ccccc1)c1c(NCc2ccc(-c3ccccc3)cc2)[nH]c(=O)n(O)c1=O` has an IC50 [1] of 0.054 µM, an IC50 [2] of over 10 µM and an IC50 [3] of 1.6 µM. The EC50 [4] was over 20 µM.
With `O=C(Nc1cccc2ccccc12)c1c(NCc2ccccc2)[nH]c(=O)n(O)c1=O` the IC50 [1] was 0.057 µM, the IC50 [2] was over 10 µM and the IC50 [3] was 21 µM. It also gave an EC50 [4] of over 20 µM and a CC50 [5] of over 100 µM.
With `O=C(NCc1cc(F)ccc1F)c1c(Nc2ccc(-c3ccccc3)cc2)[nH]c(=O)n(O)c1=O` the IC50 [1] was 0.05 µM, the IC50 [2] was 9.5 µM and the IC50 [3] was over 100 µM. For the same compound, the EC50 [4] was 3.7 µM and the CC50 [5] was over 100 µM.
`O=C(Nc1ccc(F)cc1)c1c(NCc2ccccc2)[nH]c(=O)n(O)c1=O` showed an IC50 [1] of 0.019 µM, an IC50 [2] of 10 µM and an IC50 [3] of 71 µM. The EC50 [4] was over 20 µM and the CC50 [5] was over 100 µM.
Compound `COc1cc2ccccc2cc1/C=N/NC(=O)c1cc(O)c(O)c(O)c1` has an IC50 [1] of 0.2 µM and an IC50 [2] of 0.5 µM.
Work on `Cc1ccc(NC(=O)c2c(NCc3ccccc3)[nH]c(=O)n(O)c2=O)cc1` yielded an IC50 [1] of 0.019 µM, an IC50 [2] of 10 µM and an IC50 [3] of 34 µM. It also gave an EC50 [4] of 7.2 µM and a CC50 [5] of 53 µM.
`O=C(NCc1cccc(Cl)c1F)c1c(Nc2ccc(-c3ccccc3)cc2)[nH]c(=O)n(O)c1=O` showed an IC50 [1] of 0.059 µM, an IC50 [2] of over 10 µM and an IC50 [3] of over 100 µM.
Compound `O=C(Nc1cccc2ccccc12)c1c(Nc2ccccc2)[nH]c(=O)n(O)c1=O` has an IC50 [1] of 0.018 µM, an IC50 [2] of 7.7 µM and an IC50 [3] of 3.2 µM. For the same compound, the EC50 [4] was 11.4 µM and the CC50 [5] was 76.8 µM.
Compound `O=C(Nc1ccc(-c2ccc(F)cc2)cc1)c1c(Nc2ccc(-c3ccccc3)cc2)[nH]c(=O)n(O)c1=O` has an IC50 [1] of 0.97 µM, an IC50 [2] of 1.6 µM and an IC50 [3] of over 100 µM.
In the case of `O=C(NCc1ccc(-c2ccccc2)cc1)c1c(NCc2ccc(-c3ccccc3)cc2)[nH]c(=O)n(O)c1=O`, the IC50 [1] is reported as 0.11 µM, the IC50 [2] is reported as over 10 µM and the IC50 [3] is reported as over 100 µM. It also gave an EC50 [4] of over 20 µM and a CC50 [5] of over 100 µM.
Compound `O=C(NCc1ccccc1F)c1c(Nc2ccc(-c3ccccc3)cc2)[nH]c(=O)n(O)c1=O` has an IC50 [1] of 0.04 µM, an IC50 [2] of over 10 µM and an IC50 [3] of over 100 µM.
Compound `O=C(NCc1ccccc1)c1c(NCc2ccccc2)[nH]c(=O)n(O)c1=O` has an IC50 [1] of 0.032 µM, an IC50 [2] of over 10 µM and an IC50 [3] of 0.14 µM. It also gave an EC50 [4] of 1.4 µM and a CC50 [5] of over 100 µM.
`O=C(NCc1ccc(-c2ccccc2)cc1)c1c(NCc2ccccc2)[nH]c(=O)n(O)c1=O` gave an IC50 [1] of 0.038 µM, an IC50 [2] of over 10 µM and an IC50 [3] of over 100 µM. It also gave an EC50 [4] of over 20 µM and a CC50 [5] of over 100 µM.
In the case of `O=C(Nc1ccc(F)cc1F)c1c(NCc2ccccc2)[nH]c(=O)n(O)c1=O`, the IC50 [1] is reported as 0.079 µM, the IC50 [2] is reported as over 10 µM and the IC50 [3] is reported as 29 µM. It also gave an EC50 [4] of over 20 µM and a CC50 [5] of over 100 µM.
For `O=C(Nc1ccc(-c2ccccc2)cc1)c1c(NCc2ccc(-c3ccccc3)cc2)[nH]c(=O)n(O)c1=O`, the IC50 [1] was 0.14 µM, the IC50 [2] was over 10 µM and the IC50 [3] was over 100 µM. The EC50 [4] was over 20 µM.
For `O=C(Nc1ccc(-c2ccccc2)cc1)c1c(Nc2ccc(-c3ccccc3)cc2)[nH]c(=O)n(O)c1=O`, the IC50 [1] was 1 µM, the IC50 [2] was 1.8 µM and the IC50 [3] was over 100 µM.
`O=C(NCc1ccccc1)c1c(Nc2ccccc2)[nH]c(=O)n(O)c1=O` showed an IC50 [1] of 0.056 µM, an IC50 [2] of over 10 µM and an IC50 [3] of 0.23 µM. For the same compound, the EC50 [4] was 0.6 µM and the CC50 [5] was over 100 µM.
Work on `O=C(NCc1cccc(F)c1)c1c(Nc2ccc(-c3ccccc3)cc2)[nH]c(=O)n(O)c1=O` yielded an IC50 [1] of 0.049 µM, an IC50 [2] of over 10 µM and an IC50 [3] of over 100 µM. For the same compound, the EC50 [4] was 6.3 µM and the CC50 [5] was over 100 µM.
Work on `O=C(NCc1ccccc1)c1c(Nc2ccc(-c3ccccc3)cc2)[nH]c(=O)n(O)c1=O` yielded an IC50 [1] of 0.11 µM, an IC50 [2] of over 10 µM and an IC50 [3] of 23 µM.
With `O=C(Nc1ccc(C(F)(F)F)cc1)c1c(Nc2ccccc2)[nH]c(=O)n(O)c1=O` the IC50 [1] was 0.038 µM, the IC50 [2] was 8.1 µM and the IC50 [3] was 9.5 µM. It also gave an EC50 [4] of 3.5 µM and a CC50 [5] of over 100 µM.

Reference: ChEMBL document CHEMBL4049461, “Double-Winged 3-Hydroxypyrimidine-2,4-diones: Potent and Selective Inhibition against HIV-1 RNase H with Significant Antiviral Activity” (J Med Chem, 2017)
